Laboratory results from ChEMBL document CHEMBL1138363, “N,N'-dihydroxyamidines: a new prodrug principle to improve the oral bioavailability of amidines” (J Med Chem, 2007).

Columns and labels:
Conditions in all cases: in vivo
Sus scrofa [1] = experiment: Plasma concentration in pig at 10 mg/kg, po; type: ADME, organism-based; design: dose 10 mg/kg, route oral
Summary of the method: (§1)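 Prodrug given orally to three pigs at 10 mg/kg body weight. Heparinized blood samples were centrifuged at 1500g for 10 min at 4 °C, stored at -80 °C and worked up by solid-phase extraction. Some samples were pretreated with β-glucuronidase/sulfatase. Benzamidine and benzamidoxime were measured in plasma by HPLC. Pharmacokinetic parameters were estimated for each pig from the plasma concentration-time curves.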

[2] = Tmax in po dosed pig; type: ADME, organism-based, Sus scrofa; summary of the method: as §1
[3] = Cmax in po dosed pig; type: ADME, organism-based, Sus scrofa; design: route oral; summary of the method: as §1
[4] = Half life in po dosed pig; type: ADME, organism-based, Sus scrofa; summary of the method: as §1
[5] = Mean resident time in po dosed pig; type: ADME, organism-based, Sus scrofa; summary of the method: as §1
Sus scrofa [6] = experiment: AUC in po dosed pig; type: ADME, organism-based, Plasma; summary of the method: as §1
Sus scrofa [7] = experiment: Volume of distribution in po dosed pig; type: ADME, organism-based; summary of the method: as §1
Sus scrofa [8] = experiment: Clearance in po dosed pig; type: ADME, organism-based; summary of the method: as §1
[9] = Oral bioavailability in pig; type: ADME, organism-based, Sus scrofa; summary of the method: as §1

concentration (Sus scrofa [1]) [µM] | Tmax [2] [h] | Cmax [3] [µM] | half-life [4] [h] | MRT [5] [h] | AUC (Sus scrofa [6]) [µM·h] | Vd (Sus scrofa [7]) [L/kg] | CL (Sus scrofa [8]) [mL/min/kg] | bioavailability [9] [%] | SMILES
13.7 | 2 | 13.7 | 3.7 | 6.16 | 98.7 | 7.91 | 30 | 91 | N=C(N)c1ccccc1 [BENZAMIDINE]
0.4 | – | – | – | – | – | – | – | – | NC(=NO)c1ccccc1 [BENZAMIDOXIME]
